# PP1 counter = PP1-alpha (human) inhibition in PP5 counter-screen. inhibition, % at 6.7 µM. P62136. actives 0.9% (n = 320,000). AID 2235. purified PP1alpha, OMFP fluorescence;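 active = inhibition above the mean inhibition of all tested compounds plus 3 SD, computed separately for each screening campaign, cut at about 15% in these data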
# Target sequence (P62136 whole entry, looked up): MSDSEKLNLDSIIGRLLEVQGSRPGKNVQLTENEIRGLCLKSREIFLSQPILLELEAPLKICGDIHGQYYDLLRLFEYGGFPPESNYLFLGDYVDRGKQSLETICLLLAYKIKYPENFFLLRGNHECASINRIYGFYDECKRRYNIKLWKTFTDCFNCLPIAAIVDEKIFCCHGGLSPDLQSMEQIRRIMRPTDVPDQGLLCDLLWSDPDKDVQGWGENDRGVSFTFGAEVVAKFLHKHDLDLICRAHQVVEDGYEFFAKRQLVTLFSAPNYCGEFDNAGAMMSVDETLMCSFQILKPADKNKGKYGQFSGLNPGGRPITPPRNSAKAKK
# STEP inh = blocks human striatal-enriched tyrosine phosphatase | recombinant STEP, OMFP fluorogenic substrate, fluorescence | inhibition, % at 20 µM | actives 0.25% (n = 360,000) | AID 588621;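 active = inhibition at 20 µM, scaled per plate between control wells, above about 37%, limit read from the data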;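 also: 0% = DMSO with enzyme and substrate and 100% = substrate only without enzyme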
#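 material = STEP tyrosine phosphatase | reagent = fluorogenic phosphatase substrate OMFP at 25 µM final | doses = single compound dose of 20 µM, 1% DMSO final | schedule = 20 min reaction, room temperature, in the dark | measured by = fluorescence, 480/540 nm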
# PP5 primary = blocks human protein phosphatase 5 activity | purified PP5c, OMFP substrate fluorescence | inhibition, % at 6.7 µM | actives 0.18% (n = 320,000);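 active = inhibition above the campaign's mean inhibition across all tested compounds plus 3 SD, cut at about 9.5% in these data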;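 also: 0% = DMSO only and 100% = 100 µM cantharidin control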
# LMPTP inh = LMPTP (human) inhibition. actives 0.22% (n = 360,000). inhibition, % at 20 µM. P24666. recombinant LMPTP-A, OMFP fluorogenic substrate, fluorescence intensity;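 active = compounds that cut the enzyme signal by at least half of the control window in the single-dose screen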;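 also: plate controls were DMSO wells with enzyme plus substrate for no effect and substrate without enzyme for full effect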
#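 test system = LMPTP-A | amount = 0.625 nM LMPTP-A final | reagent = fluorogenic phosphatase substrate OMFP at 400 µM final | incubation = 50 min at room temperature | benchmarks = no-enzyme low control, uninhibited high control | medium = Bis-Tris pH 6.0, DTT, detergent | signal = fluorescence intensity of OMFP turnover product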
# Scp-1 inhibitor = inhibitors of human Scp-1 phosphatase; Q9GZU7; actives 0.88% (n = 340,000); Recombinant Scp1, phosphopeptide, malachite green phosphate absorbance; inhibition, % at 20 µM; AID 493091;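 active = inhibition above about 50% at 20 µM, limit read from the data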;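 also: plate controls were DMSO wells with enzyme for no effect and wells lacking enzyme for full effect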
# Target sequence (Q9GZU7 76-261 limits assumed): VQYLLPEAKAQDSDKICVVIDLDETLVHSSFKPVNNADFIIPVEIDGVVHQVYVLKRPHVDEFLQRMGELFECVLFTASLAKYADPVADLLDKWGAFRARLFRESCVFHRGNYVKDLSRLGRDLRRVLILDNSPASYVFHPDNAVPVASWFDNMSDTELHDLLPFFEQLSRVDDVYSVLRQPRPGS
#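 System: truncated SCP-1 phosphatase (76-261aa); medium: Tris acetate buffer pH 5.5 with MgCl2 and Tween-20; incubation: 45 min room-temperature reaction, 5 min colour, 30 min stabiliser; compound: single 20 µM dose, 1% DMSO; reagent: Phosphorylated 17-residue peptide substrate; read-out: % inhibition at 20 µM; technique: colorimetric free-phosphate detection, absorbance 630 nm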
# Scp1 confirm = confirmation of human Scp-1 phosphatase inhibitors; actives 61% (n = 2,500); recombinant SCP-1 catalytic domain, phosphate release, malachite green absorbance; shares compounds with Scp-1 inhibitor; inhibition, % at 20 µM;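 also: plate controls were DMSO with enzyme for no effect and buffer wells lacking enzyme for full effect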
# MG interference = counter-screen for Scp-1 inhibitors: colorimetric interference | shares compounds with Scp-1 inhibitor | Colorimetric interference counterscreen, malachite green absorbance 630 nm | apparent inhibition (interference), % at 20 µM | 2,500 tested, under 10 active | AID 540313;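 also: compounds added after enzyme reaction finished so only phosphate colour detection is probed; plate controls were DMSO wells with completed Scp-1 reaction for no effect and substrate wells lacking enzyme for full effect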
# Scp-1 Tm shift = Scp-1 (human) binding by thermal shift; shares compounds with Scp-1 inhibitor; Recombinant SCP1, Sypro Orange thermal shift Tm; thermal shift relative to vanadate control, % at 40 µM; actives 25% (n = 1,500); AID 540329;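 active = substances whose mean melting-temperature shift, as a percentage of the reference inhibitor's shift, reaches about 5.3%, limit read from the data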;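 also: 0% = Tm of DMSO wells and 100% = Tm with sodium orthovanadate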
# The depositor's hits bear a star; . = not tested or not shown. Rows were chosen to be rich in hits. Some 1.9% of all compounds tested hit in one or more screens of this group.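 The calls were made as follows, unless noted: active = inhibition of at least 30% at 20 µM; inactive = the rest.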
SMILES,PP1 counter,STEP inh,PP5 primary,LMPTP inh,Scp-1 inhibitor,Scp1 confirm,MG interference,others
CCC(C)c1ccc2oc(-c3ccc(NC(=O)c4ncn[nH]4)cc3)nc2c1 (stereo not drawn),15,5,1,0,10,.,.,
O=C(CSc1ccsc1[N+](=O)[O-])N1CCN(c2ccccc2)CC1,0,7,0,9,64*,76*,-6,Scp-1 Tm shift=5
CCOC(=O)C1CCN(C2CC(=O)N(c3ccc(OCC)cc3)C2=O)CC1 (stereo not drawn),-4,0,0,-2,52*,15,0,
COc1ccc(S(=O)(=O)N(CC(=O)NC2CC3CCC2C3)c2ccccc2OC)cc1 (stereo not drawn),-1,-2,-1,1,-12,.,.,
CC1=NNC(=O)C1CCC(=O)N/N=C(\C)c1ccccc1 (stereo not drawn),-1,5,3,0,5,-3,-7,
CCCCN(C(=O)c1cc2c(s1)CCC2)c1c(N)n(CC(C)C)c(=O)[nH]c1=O,1,1,-1,5,18,.,.,
COc1ccc2nc(SCC(=O)NN)cc(C)c2c1,2,3,2,1,87*,-8,-11,
COc1ccc(C=O)cc1CSc1ccccn1,1,0,1,-1,-11,.,.,
O=CC(O)C1OC(=O)C(O)C1O (stereo not drawn),.,10,.,6,64*,43*,-9,Scp-1 Tm shift=-15
CCOC(=O)C1(C)Oc2ccccc2C(C(=O)OC)=C1C(=O)OC (stereo not drawn),.,2,.,0,94*,53*,-17,Scp-1 Tm shift=-2
CC(C)(C)C(=O)O/N=C(\N)COc1cccc(Cl)c1,1,-1,3,0,79*,-8,-8,
Nc1nc(Nc2ccccc2)nc(NCc2ccco2)c1[N+](=O)[O-],5,1,5,2,0,.,.,
CC(=O)Nc1ccc(S(=O)(=O)N(C)CC(=O)OCC(=O)N2CCN(C(=O)c3ccco3)CC2)cc1,-3,2,0,0,74*,71*,-7,Scp-1 Tm shift=5
O=C(Nc1nc2ccccc2s1)C1CCN(S(=O)(=O)c2cc([N+](=O)[O-])ccc2Cl)CC1,13,7,3,7,68*,64*,-9,Scp-1 Tm shift=11*
CC(NC(=O)COc1cc(=O)n(C)c2ccccc12)c1ccc2c(c1)OCCO2 (stereo not drawn),0,-4,-4,-1,-6,-9,-11,
CCN(c1ccccc1)S(=O)(=O)c1ccc(C(=O)Nc2nnc(COC)o2)cc1,14,0,0,-1,-6,.,.,
Cc1ccc(C(=O)NC(NCc2ccco2)C(Cl)(Cl)Cl)cc1 (stereo not drawn),0,-3,2,-3,-1,.,.,
CCc1ccc(NC(=O)Cc2ccc(OC)cc2)cc1,-1,.,2,.,.,.,.,
O=C(O)/C(=C/c1ccco1)NC(=O)c1ccccc1,-1,5,0,-1,75*,42*,-22,Scp-1 Tm shift=-15
Cn1nc(C(=O)Nc2ccc(-n3cnnn3)cc2)c2ccccc2c1=O,.,3,.,1,99*,70*,-11,Scp-1 Tm shift=-27
COc1ccccc1N1CCN(/N=C(\C)c2ccc(O)cc2)CC1,2,2,-1,0,-5,.,.,
Cn1c(=O)[nH]c2c(Cl)nccc21,0,-2,-1,-1,6,.,.,
CC1CN(C(=O)COC(=O)[C@@H]2CC(O)CN2S(=O)(=O)c2ccc3c(c2)OCCO3)CC(C)O1 (stereo partly drawn),-2,1,-2,-1,-4,.,.,
C#CCOCCOCCOCCNc1nc(N2CCN(C(=O)[C@H](CCC(=O)O)n3cc(C(N)Cc4ccc(O)cc4)nn3)CC2)nc(N2CCN(C(=O)[C@H](Cc3cc4ccccc4[nH]3)n3cc(C(N)CC(C)C)nn3)CC2)n1 (stereo partly drawn),-2,.,1,.,.,.,.,
Clc1ccc(C[n+]2csc3ccccc32)cc1,12,-2,3,0,-9,.,.,
C[C@H](NC(=O)c1ccco1)C(=O)NNC(=O)c1ccc(F)cc1,.,-3,.,0,99*,0,-10,

# From PubChem
